# Data published in article PMC3941648 (Protein and peptide letters, 2014).
# “Also recorded” adds a separate entry of the source. *: point of attachment. FITC = O=C1OC2(c3ccc(O)cc3Oc3cc(O)ccc32)c2ccc(NC(=S)*)cc21; Biotin = O=C1N[C@H]2[C@H](CS[C@H]2CCCCC(=O)*)N1; Ahx = NCCCCCC(=O)O
# Key:
# Type in all cases: cell-based, Chinese hamster
# pgs A-745 cells = test: Cellular uptake of peptide-horseradish peroxidase; conditions: pgs A-745 cells lacking surface GAGs; 240 ng/ml complex, 30 min, 37°C; TMB substrate, 405 nm; n=3
# wild-type CHO K1 cells = test: Cellular uptake of FITC-labeled peptides, flow cytometry and confocal microscopy; conditions: as stated in the abstract; cell type not stated
# How it was run: (§1)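 CHO K1 wild-type and GAG-deficient mutants were grown in DMEM/F12 with 10% FBS at 37 °C. At ~75% confluence (48 h after seeding), cells were exposed to 20 μM FITC-labelled peptide for 2 h at 37 °C, then trypsinised, washed and analysed by flow cytometry. Dead cells (7-AAD-positive) were gated out, ≥5,000 events were collected and uptake was expressed relative to wild-type. Confocal imaging used a ~0.40 micron mid Z-section. Triplicates, mean ± S.D., t test.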
# [1] = system: pgs C-605 cells (sulfate transporter-defective CHO K1 mutant); test: Cellular uptake of FITC-labeled peptides, flow cytometry; conditions: 20 μM FITC-labeled peptide, 2 h, 37°C
# How it was run: (§2)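 Mutant and wild-type CHO K1 cells were seeded 48 h before use and treated at ~75% confluence with 20 μM FITC-labelled peptide in DMEM/F12 for 2 h at 37 °C. Cells were washed, trypsinised for 5 min and resuspended at 2×10⁶ cells/ml. 7-AAD (0.5 ng/μl final) excluded dead cells. Fluorescence was read with 488-nm excitation on ≥5,000 live events and compared with wild-type. Triplicates, mean ± S.D.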
# [2] = system: pgs F-17 cells (2-O-sulfation-defective CHO K1 mutant); test: as above; conditions: 20 μM FITC-labeled peptide, 2 h, 37°C
# How it was run: as §2
# [3] = system: pgs D-677 cells (heparan sulfate-defective CHO K1 mutant); test: Cellular uptake of FITC-labeled peptides, flow cytometry and confocal microscopy; conditions: deduced from uptake in pgs D-677 versus wt CHO K1; 20 μM, 2 h, 37°C
# How it was run: as §1
substance,measurement,setting,value
{Biotin-Ahx}-KKGFYKKKQCRPSKGRKRGFCWAVDKYG-NH2 (cysteine pairing not given here) [KG-28],Uptake of complex into cells (peroxidase activity of cell extracts),pgs A-745 cells,abolished
{FITC-Ahx}-KKGFYKKK-NH2 [KK-8],Uptake activity retained within KW-22 (abstract),wild-type CHO K1 cells,no uptake activity
{FITC-Ahx}-KKGFYKKKQCRPSKGRKRGFCW-NH2 (cysteine pairing not given here) [KW-22],Cellular fluorescence (uptake) compared with wt CHO K1,[1],comparable with that of the wt cells
same,Cellular uptake compared with wt CHO K1,[2],comparable to that in wt cells; also recorded: barely affected
same,Contribution of heparan sulfate to total uptake,[3],~ 38%
